From ChEMBL document CHEMBL1145867, “Muraymycins, novel peptidoglycan biosynthesis inhibitors: synthesis and SAR of their analogues” (2003)
Values after ≈ are worked out from the molar mass of the structure shown. Active and inactive are the calls of the source. The calls are words filed in the database; no cut-off is given here.

What was measured:
[1] = tested on: Candida albicans; test: In vitro antimicrobial activity against Candida albicans GC 3066; assay type: functional
Procedure, shortened: (§1)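 Broth microdilution per NCCLS guidance. Serial dilutions of each agent in microtiter plates are inoculated with each organism to 10⁵ CFU/mL and incubated 18–22 h at 35 C in ambient air. MIC is the lowest concentration giving complete growth inhibition, judged by the unaided eye.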

[2] = tested on: Enterococcus faecalis; test: In vitro antimicrobial activity against Enterococcus faecalis GC 2242; assay type: functional; procedure, shortened: as §1
[3] = tested on: Enterococcus faecalis; test: In vitro antimicrobial activity against Enterococcus faecalis GC 4555; assay type: functional; procedure, shortened: as §1
[4] = tested on: Enterococcus faecalis; test: In vitro antimicrobial activity against Enterococcus faecalis GC 842; assay type: functional; procedure, shortened: as §1
[5] = tested on: Bacteria; test: In vitro antimicrobial activity against gram-negative organisms (10); assay type: functional; procedure, shortened: as §1
[6] = tested on: Escherichia coli; test: In vitro antimicrobial activity against Escherichia coli GC 2214; assay type: functional; procedure, shortened: as §1
[7] = tested on: Escherichia coli; test: In vitro antimicrobial activity against Escherichia coli GC 4559; assay type: functional; procedure, shortened: as §1
[8] = tested on: Escherichia coli; test: In vitro antimicrobial activity against Escherichia coli GC 4560; assay type: functional; procedure, shortened: as §1
[9] = tested on: Enterobacter cloacae; test: In vitro antimicrobial activity against Enterobacter cloacae GC 3783; assay type: functional; procedure, shortened: as §1
[10] = tested on: Klebsiella pneumoniae; test: In vitro antimicrobial activity against Klebsiella pneumoniae GC 4534; assay type: functional; procedure, shortened: as §1
[11] = The inhibitory activity of compound against MraY or MurG at 100 ug/mL; Inhibit
[12] = The inhibitory activity of compound against MraY or MurG at 12.5 ug/mL; No Inhibition
[13] = The inhibitory activity of compound against MraY or MurG at 25 ug/mL; No Inhibition
[14] = The inhibitory activity of compound against MraY or MurG at 50 ug/mL; Inhibit
[15] = The inhibitory activity of compound against MraY or MurG at 6.25 ug/mL; No Inhibition
[16] = tested on: Pseudomonas aeruginosa; test: In vitro antimicrobial activity against Pseudomonas aeruginosa GC 2214; assay type: functional; procedure, shortened: as §1
[17] = tested on: Pseudomonas aeruginosa; test: In vitro antimicrobial activity against Pseudomonas aeruginosa GC 4532; assay type: functional; procedure, shortened: as §1
[18] = tested on: Staphylococcus sp.; test: In vitro antimicrobial activity against Staphylococci; assay type: functional, staphyl ococcus species; procedure, shortened: as §1
[19] = tested on: Staphylococcus sp.; test: In vitro antimicrobial activity against CNS GC 4538; assay type: functional; procedure, shortened: as §1
[20] = tested on: Staphylococcus aureus; test: In vitro antimicrobial activity against Staphylococcu aureus GC 1131; assay type: functional
Procedure, shortened: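 Broth dilution per NCCLS recommendations. Serial dilutions in microtiter plates inoculated to 10⁵ CFU/mL, then incubated 18–22 h at 35 C in ambient air. MIC taken as the lowest concentration giving complete growth inhibition by unaided eye.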

[21] = tested on: Staphylococcus aureus; test: In vitro antimicrobial activity against Staphylococcu aureus GC 2216; assay type: functional; procedure, shortened: as §1
[22] = tested on: Staphylococcus aureus; test: In vitro antimicrobial activity against Staphylococcu aureus GC 4536; assay type: functional; procedure, shortened: as §1
[23] = tested on: Staphylococcus sp.; test: In vitro antimicrobial activity against CNS GC 4547; assay type: functional; procedure, shortened: as §1
[24] = tested on: Escherichia coli; test: In vitro antimicrobial activity against Escherichia coli GC 3226; assay type: functional; procedure, shortened: as §1
[25] = tested on: Enterococcus sp.; test: In vitro antimicrobial activity against Enterococci; assay type: functional; procedure, shortened: as §1
[26] = tested on: Serratia marcescens; test: In vitro antimicrobial activity against Serratia marcescens GC 4077; assay type: functional; procedure, shortened: as §1
[27] = tested on: Serratia marcescens; test: In vitro antimicrobial activity against In vitro antimicrobial activity against Serratia marcescens GC 4077
[28] = tested on: Candida albicans; test: In vitro antimicrobial activity against Candida albicans […] at 10.7 ug/ml soluble peptidoglycan; assay type: functional
[29] = tested on: Enterococcus faecalis; test: In vitro antimicrobial activity against Enterococcus faecalis GC 4555 at 10.7 ug/ml soluble peptidoglycan; assay type: functional
[30] = tested on: Enterococcus faecalis; test: In vitro antimicrobial activity against Enterococcus faecalis GC 842 at 10.7 ug/ml soluble peptidoglycan; assay type: functional
[31] = tested on: Enterococcus faecalis; test: In vitro antimicrobial activity against Enterococcus faecalis GC 2242 at 10.7 ug/ml soluble peptidoglycan; assay type: functional
[32] = tested on: Staphylococcus sp.; test: In vitro antimicrobial activity against CNS GC 4538 at 10.7 ug/ml soluble peptidoglycan; assay type: functional
[33] = tested on: Staphylococcus aureus; test: In vitro antimicrobial activity against Staphylococcus aureus GC 1131 at 10.7 ug/ml soluble peptidoglycan; assay type: functional
[34] = tested on: Staphylococcus aureus; test: In vitro antimicrobial activity against Staphylococcus aureus GC 2216 at 10.7 ug/ml soluble peptidoglycan; assay type: functional
[35] = tested on: Staphylococcus aureus; test: In vitro antimicrobial activity against Staphylococcus aureus GC 4536 at 10.7 ug/ml soluble peptidoglycan; assay type: functional
[36] = tested on: Staphylococcus sp.; test: In vitro antimicrobial activity against CNS GC 4547 at 10.7 ug/mL soluble peptidoglycan; assay type: functional
[37] = tested on: Staphylococcus sp.; test: In vitro antimicrobial activity against Coagulase-negative staphylococcus GC 4538 at 10.7 ug/ml soluble peptidoglycan; assay type: functional
[38] = tested on: Bacteria; test: In vitro antimicrobial activity against gram-negative organisms (10)
[39] = tested on: Morganella morganii; test: In vitro antimicrobial activity against Morganella morganii GC 4531; assay type: functional; procedure, shortened: as §1
[40] = The inhibitory activity of compound against MraY or MurG at 12.5 ug/mL; Inhibit
[41] = The inhibitory activity of compound against MraY or MurG at 25 ug/mL; Inhibit
[42] = The inhibitory activity of compound against MraY or MurG at 6.25 ug/mL; Inhibit
[43] = Staphylococcus sp., read-out: MIC

SMILES	MIC [1] [µg/mL]	MIC [2] [µg/mL]	MIC [3] [µg/mL]	MIC [4] [µg/mL]	MIC [5] [µg/mL]	MIC [6] [µg/mL]	MIC [7] [µg/mL]	MIC [8] [µg/mL]	MIC [9] [µg/mL]	MIC [10] [µg/mL]	Inhibitory activity [11]	Inhibitory activity [12]	Inhibitory activity [13]	Inhibitory activity [14]	Inhibitory activity [15]	MIC [16] [µg/mL]	MIC [17] [µg/mL]	MIC [18] [µg/mL]	MIC [19] [µg/mL]	MIC [19, 43] [µg/mL]	further results
COc1ccc(Cn2c(=O)ccn([C@@H]3OC([C@H](O)[C@H](NCCCNC(=O)[C@@H](C)N)C(=O)OC(C)(C)C)[C@@H](O[Si](C)(C)C(C)(C)C)[C@H]3O[Si](C)(C)C(C)(C)C)c2=O)cc1 (some centres not stated)	128 (≈ 151 µM)	4 (≈ 4.7 µM)	8 (≈ 9.41 µM)	4 (≈ 4.7 µM)	64 (≈ 75.3 µM)	128 (≈ 151 µM)	128 (≈ 151 µM)	128 (≈ 151 µM)	128 (≈ 151 µM)	128 (≈ 151 µM)	Inhibit	inactive	inactive	Inhibit	inactive	128 (≈ 151 µM)	128 (≈ 151 µM)	4 (≈ 4.7 µM)	8 (≈ 9.41 µM)	4 (≈ 4.7 µM)	MIC [20]: 4 µg/mL (≈ 4.7 µM); MIC [21]: 8 µg/mL (≈ 9.41 µM); MIC [22]: 4 µg/mL (≈ 4.7 µM); MIC [23]: 4 µg/mL (≈ 4.7 µM); MIC [24]: 128 µg/mL (≈ 151 µM); MIC [25]: 4 µg/mL (≈ 4.7 µM); MIC [26]: 128 µg/mL (≈ 151 µM); MIC [27]: 128 µg/mL (≈ 151 µM)
COc1ccc(Cn2c(=O)ccn([C@@H]3OC([C@@H](O)[C@H](NCCCNC(=O)[C@H](N)C(O)C(C)C)C(=O)OC(C)(C)C)[C@@H](O[Si](C)(C)C(C)(C)C)[C@H]3O[Si](C)(C)C(C)(C)C)c2=O)cc1 (some centres not stated)	–	–	–	–	–	–	–	–	–	–	Inhibit	inactive	inactive	Inhibit	inactive	–	–	–	–	–	MIC [28]: 128 µg/mL (≈ 141 µM); MIC [29]: 128 µg/mL (≈ 141 µM); MIC [30]: > 128 µg/mL; MIC [31]: 128 µg/mL (≈ 141 µM); MIC [32]: 128 µg/mL (≈ 141 µM); MIC [33]: 128 µg/mL (≈ 141 µM); MIC [34]: 128 µg/mL (≈ 141 µM); MIC [35]: 128 µg/mL (≈ 141 µM); MIC [36]: 8 µg/mL (≈ 8.81 µM); MIC [37]: 128 µg/mL (≈ 141 µM); MIC [38]: > 128 µg/mL
CC(C)C(O)[C@@H](N)C(=O)NCCCN[C@H](C(=O)OC(C)(C)C)[C@@H](O)C1O[C@@H](n2ccc(=O)[nH]c2=O)[C@H](O[Si](C)(C)C(C)(C)C)[C@@H]1O[Si](C)(C)C(C)(C)C (some centres not stated)	32 (≈ 40.6 µM)	2 (≈ 2.54 µM)	2 (≈ 2.54 µM)	2 (≈ 2.54 µM)	> 128	128 (≈ 162 µM)	> 128	32 (≈ 40.6 µM)	128 (≈ 162 µM)	128 (≈ 162 µM)	Inhibit	–	–	Inhibit	inactive	> 128	128 (≈ 162 µM)	1 (≈ 1.27 µM)	2 (≈ 2.54 µM)	1 (≈ 1.27 µM)	MIC [39]: 128 µg/mL (≈ 162 µM); Inhibitory activity [40]: Inhibit; Inhibitory activity [41]: Inhibit; MIC [20]: 1 µg/mL (≈ 1.27 µM); MIC [21]: 2 µg/mL (≈ 2.54 µM); MIC [22]: 1 µg/mL (≈ 1.27 µM); MIC [23]: 2 µg/mL (≈ 2.54 µM); MIC [24]: > 128 µg/mL; MIC [25]: 2 µg/mL (≈ 2.54 µM); MIC [26]: 128 µg/mL (≈ 162 µM)
COC1C(O)[C@@H](OC(C(NCCCNC(=O)[C@H](NC(=O)[C@@H](NC(=O)N[C@H](C(=O)O)C(C)C)C2CCN=C(N)N2)C(O)C(C)C)C(=O)O)[C@H]2O[C@@H](n3ccc(=O)[nH]c3=O)[C@H](O)[C@@H]2O)O[C@H]1CN (some centres not stated)	–	–	–	–	–	–	–	–	–	–	Inhibit	–	–	Inhibit	–	–	–	–	–	–	Inhibitory activity [40]: Inhibit; Inhibitory activity [41]: Inhibit; Inhibitory activity [42]: Inhibit
